Measurements as given in ChEMBL document CHEMBL6134900 (J Med Chem, 2025).
The source made the active and inactive calls. No cut-off for these calls is given here.

Legend:
[1] = In vivo PROTAC activity at CRBN/SMARCA2 in female athymic nude mouse xenografted with human NCI-H1568 cells harboring SMARCA4 mutant assessed as SMARCA2 degradation at 40 mg/kg, po administered once daily via gavage for 13 days by Western blotting analysis relative to control; assay type: functional; conditions: time 13 day
How it was run: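 H1568 cells (2 × 10^6, PBS/Matrigel 1:1) implanted subcutaneously in the flank of female nude mice aged 6–8 weeks. Randomised at about 60 mm3 tumour volume. 40 mg/kg or vehicle given by oral gavage once daily for 13 days in 0.5% methylcellulose/Tween-80, sonicated. Tumours collected 24 h after dosing. SMARCA2 measured by Western blot against β-actin, relative to vehicle.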

[2] = Drug concentration in C57BL/6 mouse plasma at 80 mg/kg, po administered once daily for 3 days and measured at 24 hrs post last dose; assay type: ADME, organism-based; conditions: time 3 day
How it was run: (§1)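 Oral dosing once daily for 3 days: 5–80 mg/kg in C57BL/6 mice, 10–80 mg/kg in CrbnI391V mice. Euthanized 24 h after last dose. Plasma drug level measured. Spleen SMARCA2 by Western blot against actin loading control, relative to vehicle.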

[3] = target: T1, Protein cereblon/SWI/SNF-related matrix-associated actin-dependent regulator of chromatin subfamily A member 2 (Homo sapiens, UniProt P51531+Q96SW2); experiment: PROTAC activity at CRBN/SMARCA2 in human H322 cells harboring SMARCA4 mutant assessed as induction of SMARCA2 degradation at 1 uM in presence of MLN4924 by immunoblot analysis; assay type: cell-based
[4] = In vivo PROTAC activity at CRBN/SMARCA2 in C57BL/6 mouse assessed as induction of SMARCA2 degradation in spleen at 80 mg/kg, po administered once daily via gavage for 3 days by Western blotting analysis relative to control; assay type: functional; conditions: time 3 day; how it was run: as §1
[5] = target: Transcriptional coactivator YAP1 (Homo sapiens) (UniProt P46937); experiment: Induction of YAP1 phosphorylation at S127 residue in human H322 cells harboring SMARCA4 mutant at 1 uM incubated for 96 hrs by immunoblot analysis; assay type: cell-based; conditions: filed as activator
Sequence of Transcriptional coactivator YAP1 (Homo sapiens) (P46937 whole entry): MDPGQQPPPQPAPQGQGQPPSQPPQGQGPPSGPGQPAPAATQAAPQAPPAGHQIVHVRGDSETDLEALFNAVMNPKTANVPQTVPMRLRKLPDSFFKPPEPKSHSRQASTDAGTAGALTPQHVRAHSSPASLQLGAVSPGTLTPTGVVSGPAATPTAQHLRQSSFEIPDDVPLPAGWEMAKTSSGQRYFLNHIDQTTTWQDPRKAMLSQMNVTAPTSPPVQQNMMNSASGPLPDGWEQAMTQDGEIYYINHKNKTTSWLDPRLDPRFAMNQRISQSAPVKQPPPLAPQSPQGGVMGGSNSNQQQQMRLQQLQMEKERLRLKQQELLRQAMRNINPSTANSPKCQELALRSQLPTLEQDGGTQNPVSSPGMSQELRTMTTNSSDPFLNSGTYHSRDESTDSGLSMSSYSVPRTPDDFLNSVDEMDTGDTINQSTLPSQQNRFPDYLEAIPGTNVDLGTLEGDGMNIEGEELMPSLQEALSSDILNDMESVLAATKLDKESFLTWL

[6] = Drug concentration in C57BL/6 mouse plasma at 5 mg/kg, po administered once daily for 3 days and measured at 24 hrs post last dose; assay type: ADME, organism-based; conditions: time 3 day; how it was run: as §1
NCI-H2030 [7] = experiment: Inhibition of ERK phosphorylation in human NCI-H2030 cells harboring KRAS G12C mutant/SMARCA4 mutant assessed as reduction in p-ERK level at 1.25 uM incubated for 72 hrs in presence of sotorasib by Western blotting analysis; assay type: cell-based
[8] = Drug metabolism in mouse liver microsomes assessed as oxidative dealkylation and mono-oxygenation mediated M3 metabolite formation at 10 uM incubated for 60 mins by LC-UV-HRMS analysis; assay type: ADME, Microsome; conditions: 1 h
How it was run: (§2)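 Compound at 10 μM incubated with mouse liver microsomes at 37 °C for 60 min. Metabolites detected by LC-UV-HRMS, structures proposed from MS and MS2 data, and each metabolite given as a percentage.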

[9] = Drug metabolism in mouse liver microsomes assessed as Mono-oxygenation mediated M2 metabolite formation at 10 uM incubated for 60 mins by LC-UV-HRMS analysis; assay type: ADME, Microsome; conditions: 1 h; how it was run: as §2
[10] = target: T1, Protein cereblon/SWI/SNF-related matrix-associated actin-dependent regulator of chromatin subfamily A member 2; experiment: PROTAC activity at CRBN/SMARCA2 in human H322 cells harboring SMARCA4 mutant assessed as induction of SMARCA2 degradation at 1 uM in presence of pomalidomide by immunoblot analysis; assay type: cell-based
[11] = Toxicity in immunocompromised mouse xenografted with human NCI-H1568 cells assessed as change in body weight at 80 mg/kg, administered once daily for 21 days; assay type: organism-based; conditions: in vivo, 504 h, time 21 day
[12] = target: T1, Protein cereblon/SWI/SNF-related matrix-associated actin-dependent regulator of chromatin subfamily A member 2; experiment: PROTAC activity at CRBN/SMARCA2 in human H322 cells harboring SMARCA4 mutant assessed as induction of SMARCA2 degradation at 1 uM in presence of Gen-1 by immunoblot analysis; assay type: cell-based
NCI-H2030 [13] = experiment: Synergistic antitumor activity against human NCI-H2030 cells harboring KRAS G12C mutant/SMARCA4 mutant assessed as inhibition of colony formation incubated for 8 days in presence of sotorasib by clonogenic growth assay; assay type: functional, cell-based; conditions: time 8.0 day
How it was run: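 H2030 clonogenic assay over 8 days with 2-fold dilutions of sotorasib, test agent, or both. Crystal violet staining, total colony area normalized. Synergy scored as Bliss/Lowe consensus, >10 taken as synergy.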

[14] = target: T1, Protein cereblon/SWI/SNF-related matrix-associated actin-dependent regulator of chromatin subfamily A member 2; experiment: PROTAC activity at CRBN/SMARCA2 in human H322 cells harboring SMARCA4 mutant assessed as induction of SMARCA2 degradation at 0.1 uM in presence of Gen-1 by immunoblot analysis; assay type: cell-based
[15] = Half life in male CD-1 (ICR) mouse at 25 mg/kg, po measured up to 24 hrs by LC-MS/MS analysis; assay type: ADME, organism-based; conditions: in vivo
How it was run: (§3)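 Single 25 mg/kg dose. IP vehicle was 5% DMSO/5% solutol/90% water at 1.25 mg/mL, final pH 4.39, clear solution. Oral vehicle was 0.5% methylcellulose/0.2% Tween 80 in water, opaque suspension. Plasma sampled at 0.25, 0.5, 1, 2, 4, 8 and 24 h. Plasma protein-precipitated with internal standard in acetonitrile, then LC-MS/MS. n = 3 mice per time point, mean.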

[16] = target: T1, Protein cereblon/SWI/SNF-related matrix-associated actin-dependent regulator of chromatin subfamily A member 2; experiment: PROTAC activity at CRBN/SMARCA2 in human H322 cells harboring SMARCA4 mutant assessed as induction of SMARCA2 degradation at 0.1 uM in presence of bortezomib by immunoblot analysis; assay type: cell-based
NCI-H2030 [17] = experiment: Inhibition of ERK phosphorylation in human NCI-H2030 cells harboring KRAS G12C mutant/SMARCA4 mutant assessed as reduction in p-ERK level at 1.25 uM incubated for 48 hrs in presence of sotorasib by Western blotting analysis; assay type: cell-based
[18] = target: T1, Protein cereblon/SWI/SNF-related matrix-associated actin-dependent regulator of chromatin subfamily A member 2; experiment: PROTAC activity at CRBN/SMARCA2 in CRBN knockout human H322 cells harboring SMARCA4 mutant assessed as induction of SMARCA2 degradation at 0.1 uM by immunoblot analysis; assay type: cell-based
[19] = target: Transcriptional coactivator YAP1 (Homo sapiens) (UniProt P46937); experiment: Induction of YAP1 phosphorylation at S127 residue in human H322 cells harboring SMARCA4 mutant at 0.1 uM incubated for 96 hrs by immunoblot analysis; assay type: cell-based; conditions: filed as activator
[20] = Antitumor activity against human NCI-H2023 cells harboring SMARCA4 mutant xenografted in female athymic nude mouse assessed as tumor growth inhibition at 5 mg/kg, po administered once daily via gavage for 19 days relative to control; assay type: functional; conditions: NCI-H2023, 456 h, time 19 day, read-out: TGI
How it was run: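 Cells (H1568 2 × 10^6, H2023 10 × 10^6, HCC515 5 × 10^6) in PBS:Matrigel 1:1, 200 μL, injected subcutaneously into flanks of 6–8-week-old females. Randomized at mean tumor volume 60 mm3 (H1568) or <200 mm3 (others). Dosed in 0.5% methylcellulose + 0.2–1% Tween-80, sonicated on ice. Caliper tumor volume and body weight tracked, mean ± SEM.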

[21] = AUC (0 to infinity) in male CD-1 (ICR) mouse at 25 mg/kg, po measured up to 24 hrs by LC-MS/MS analysis; assay type: ADME, organism-based; conditions: in vivo; how it was run: as §3
[22] = Drug metabolism in mouse liver microsomes assessed as mono-oxygenation and N-dealkylation mediated M2 metabolite formation at 10 uM incubated for 60 mins by LC-UV-HRMS analysis; assay type: ADME, Microsome; conditions: 1 h; how it was run: as §2

Nc1nnc(-c2ccccc2O)cc1N1CCN(Cc2ccc(N3CCC(CN4CCN(c5ccc6c(c5)C(=O)N(C5CCC(=O)NC5=O)C6=O)CC4)CC3)c(F)c2)CC1 (configuration not stated)
Activity [1]: 50% | concentration at 72 h [2]: 1880 nM | Activity [3]: inactive | Activity [4]: 70% | Activity [5]: Active | concentration at 72 h [6]: ~100 nM | inhibition (NCI-H2030 [7]): Active | Drug metabolism [8]: metabolite_detected | Drug metabolism [9]: metabolite_detected | Activity [10]: inactive | Activity [11]: Non-toxic | Activity [12]: inactive

Nc1nnc(-c2ccccc2O)cc1N1CCN(Cc2ccc(N3CCN(CCOc4cccc5c4C(=O)N(C4CCC(=O)NC4=O)C5=O)CC3)c(F)c2)CC1 (configuration not stated)
Activity (NCI-H2030 [13]): Active | Activity [14]: inactive | t1/2 [15]: 6 h | Activity [16]: inactive | inhibition (NCI-H2030 [17]): Active | Activity [18]: inactive | Activity [19]: Active | inhibition in vivo at 5 mg/kg [20]: 62.5% | AUC [21]: 5122 ng·h/mL | Drug metabolism [22]: metabolite_detected
